{
  "source": "ChEMBL document CHEMBL5712078",
  "about": "“BRD9 Inhibition, Alone or in Combination with Cytostatic Compounds as a Therapeutic Approach in Rhabdoid Tumors” (Int J Mol Sci, 2017)",
  "key": {"[1]": {"tested_on": "BT-12", "test": "Induction of apoptosis in human BT-12 cells assessed as necrotic cells at 10 uM incubated for 72 hrs by flow cytometry analysis (reference value: 9.1+/-2.8 %)", "assay_type": "functional", "method_in_brief": "(§1)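 Annexin V/PI flow assay. G401 at 10,000 cells/mL and BT12 or Chla266 at 30,000 cells/mL were seeded in 12-well plates. Next day medium was replaced with medium holding I-BRD9 or BI-9564 at 0, 5, 10 or 20 µM final for 72 h. Cells were washed in PBS, stained with FITC-Annexin V and propidium iodide for 15 min in the dark at room temperature, then read by flow cytometry. Percentage of dead cells, n ≥3, mean ± SD, one-way ANOVA versus control.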"}, "[2]": {"tested_on": "G-401", "test": "Induction of apoptosis in human G-401 cells assessed as necrotic cells at 10 uM incubated for 72 hrs by flow cytometry analysis (Rvb= 5.7+/-1.9 %)", "assay_type": "functional", "method_in_brief": "as §1"}, "[3]": {"tested_on": "G-401", "test": "Anti-proliferative activity against human G-401 cells assessed as cell viability incubated for 144 hrs by MTT assay", "assay_type": "functional, cell-based", "conditions": "G-401, 144 h", "method_in_brief": "(§2)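 MTT proliferation assay. Cells were seeded at 3000 (BT16, KD, G401) or 5000 (BT12, Chla266) cells per well and drug was added after 24 h, final 0.001–100 µM. Read at 72 or 144 h; 144 h wells got fresh medium and drug on day 3. MTT for 3 h, formazan dissolved in isopropanol/0.04 N HCl, absorbance at 570/630 nm. Technical triplicates, ≥3 independent runs, IC50 derived.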"}, "[4]": {"tested_on": "BT-12", "test": "Anti-proliferative activity against human BT-12 cells assessed as cell viability incubated for 72 hrs by MTT assay", "assay_type": "functional, cell-based", "conditions": "BT-12, 72 h", "method_in_brief": "as §2"}, "[5]": {"tested_on": "G-401", "test": "Anti-proliferative activity against human G-401 cells assessed as inhibition cell growth incubated for 72 hrs in presence of vincristine by MTT-based Chou-Talalay method", "assay_type": "functional", "conditions": "G-401, 72 h", "method_in_brief": "(§3)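 Combination MTT assay. I-BRD9 and carboplatin, doxorubicin or vincristine were given together at a fixed 10:1 ratio, with cytostatics 0.0001–10 µM final, added 24 h after seeding. MTT read-out at 570/630 nm after 3 h formazan solubilisation. Combination index from the Chou–Talalay median-effect method: CI <1 synergism, CI >1 antagonism. n ≥3.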"}, "[6]": {"test": "Anti-proliferative activity against human KD cells assessed as cell viability incubated for 72 hrs by MTT assay", "assay_type": "functional, cell-based", "method_in_brief": "as §2"}, "[7]": {"tested_on": "CHLA-266", "test": "Cytotoxicity against human CHLA-266 cells assessed as change in cell viability at 5 to 20 uM treated for 72 hrs", "assay_type": "functional, cell-based", "conditions": "dose 5-20 µM", "method_in_brief": "as §1"}, "[8]": {"tested_on": "G-401", "test": "Induction of cell cycle arrest in human G-401 cells assessed as accumulation of cells at G1 phase at 20 uM incubated for 72 hrs by flow cytometry analysis (reference value: 46.7+/-1.9 %)", "assay_type": "functional", "method_in_brief": "(§4)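 72 h DAPI flow-cytometry cell-cycle assay. Chla266 in IMDM/20% FBS seeded at 30,000 cells/mL; G401 in DMEM/10% FBS at 10,000 cells/mL; 1 mL/well, 37 °C, 5% CO2. Next day the medium was replaced with inhibitor at final 0, 5, 10 or 20 µM. Cells were harvested, PBS-washed, and the G1 percentage was read. n ≥ 3, mean ± SD, one-way ANOVA vs control.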"}, "[9]": {"tested_on": "G-401", "test": "Anti-proliferative activity against human G-401 cells assessed as cell viability incubated for 72 hrs by MTT assay", "assay_type": "functional, cell-based", "conditions": "G-401, 72 h", "method_in_brief": "as §2"}, "[10]": {"tested_on": "G-401", "test": "Anti-proliferative activity against human G-401 cells assessed as inhibition cell growth incubated for 72 hrs in presence of carboplatin by MTT-based Chou-Talalay method", "assay_type": "functional", "conditions": "G-401, 72 h", "method_in_brief": "as §3"}, "[11]": {"tested_on": "CHLA-266", "test": "Induction of cell cycle arrest in human CHLA-266 cells assessed as accumulation of cells at G1 phase incubated for 72 hrs by flow cytometry analysis", "assay_type": "functional, cell-based", "conditions": "dose 5-20 µM", "method_in_brief": "as §4"}, "[12]": {"test": "Anti-proliferative activity against human KD cells assessed as cell viability incubated for 144 hrs by MTT assay", "assay_type": "functional, cell-based", "method_in_brief": "as §2"}, "[13]": {"tested_on": "BT-12", "test": "Anti-proliferative activity against human BT-12 cells assessed as inhibition cell growth incubated for 72 hrs in presence of vincristine by MTT-based Chou-Talalay method", "assay_type": "functional", "conditions": "BT-12, 72 h", "method_in_brief": "as §3"}, "[14]": {"tested_on": "BT-12", "test": "Induction of cell cycle arrest in human BT-12 cells assessed as accumulation of cells at G1 phase incubated for 72 hrs by flow cytometry analysis", "assay_type": "functional, cell-based", "conditions": "dose 5-20 µM", "method_in_brief": "(§5)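 Cell cycle. Seeding and 72 h treatment as for the apoptosis assay, with I-BRD9 or BI-9564 at 0, 5, 10 or 20 µM final. A 100 µL cell suspension was stained with DAPI and read by flow cytometry. Percentage of cells in G1, n ≥3, mean ± SD, one-way ANOVA versus control.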"}, "[15]": {"tested_on": "G-401", "test": "Induction of apoptosis in human G-401 cells assessed as necrotic cells at 20 uM incubated for 72 hrs by flow cytometry analysis (Rvb= 5.7+/-1.9 %)", "assay_type": "functional", "method_in_brief": "as §1"}, "[16]": {"tested_on": "BT-12", "test": "Induction of apoptosis in human BT-12 cells assessed as necrotic cells incubated for 72 hrs by flow cytometry analysis", "assay_type": "functional, cell-based", "conditions": "dose 5-20 µM", "method_in_brief": "as §1"}, "[17]": {"tested_on": "BT-12", "test": "Anti-proliferative activity against human BT-12 cells assessed as cell viability incubated for 144 hrs by MTT assay", "assay_type": "functional, cell-based", "conditions": "BT-12, 144 h", "method_in_brief": "as §2"}, "[18]": {"tested_on": "BT-12", "test": "Induction of cell cycle arrest in human BT-12 cells assessed as accumulation of cells at G1 phase at 5 uM incubated for 72 hrs by flow cytometry analysis (Rvb =69+/-1.9%)", "assay_type": "functional", "method_in_brief": "as §5"}, "[19]": {"tested_on": "G-401", "test": "Induction of cell cycle arrest in human G-401 cells assessed as accumulation of cells at G1 phase at 20 uM incubated for 72 hrs by flow cytometry analysis (reference value: 51.7+/-2%)", "assay_type": "functional", "method_in_brief": "as §4"}, "[20]": {"tested_on": "G-401", "test": "Induction of apoptosis in human G-401 cells assessed as necrotic cells at 5 uM incubated for 72 hrs by flow cytometry analysis (Rvb= 5.7+/-1.9 %)", "assay_type": "functional", "method_in_brief": "as §1"}, "[21]": {"tested_on": "CHLA-266", "test": "Induction of cell cycle arrest in human CHLA-266 cells assessed as accumulation of cells at G1 phase at 20 uM incubated for 72 hrs by flow cytometry analysis (reference value: 74.2+/-3.6%)", "assay_type": "functional", "method_in_brief": "as §5"}, "[22]": {"tested_on": "CHLA-266", "test": "Induction of apoptosis in human CHLA-266 cells assessed as necrotic cells at 10 uM incubated for 72 hrs by flow cytometry analysis (Rvb= 5.0+/-0.3 %)"}},
  "note": "Active and inactive are the calls of the source. The rule behind the calls is not given here.",
  "data": [
    {"smiles": "CCn1cc(-c2cccc(C(F)(F)F)c2)c2sc(C(=N)NC3CCS(=O)(=O)CC3)cc2c1=O", "values": [
      {"measurement": "Activity", "setting": "[1]", "result": 17.6, "unit": "%"},
      {"measurement": "Activity", "setting": "[2]", "result": 18.8, "unit": "%"},
      {"measurement": "IC50", "setting": "[3]", "result": 6.1, "unit": "µM"},
      {"measurement": "IC50", "setting": "[4]", "result": 21.2, "unit": "µM"},
      {"measurement": "IC50", "setting": "[5]", "result": 0.008, "unit": "µM"},
      {"measurement": "IC50", "setting": "[6]", "result": 8.1, "unit": "µM"},
      {"measurement": "Activity", "setting": "[7]", "result": "Active"},
      {"measurement": "Activity", "setting": "[8]", "result": 78.1, "unit": "%"},
      {"measurement": "IC50", "setting": "[9]", "result": 13.4, "unit": "µM"},
      {"measurement": "IC50", "setting": "[10]", "result": 9.1, "unit": "µM"},
      {"measurement": "Activity", "setting": "[11]", "result": "Dose-Dependent Effect"},
      {"measurement": "IC50", "setting": "[12]", "result": 7.1, "unit": "µM"},
      {"measurement": "IC50", "setting": "[13]", "result": 16.7, "unit": "µM"},
      {"measurement": "Activity", "setting": "[14]", "result": "Dose-Dependent Effect"},
      {"measurement": "Activity", "setting": "[15]", "result": 70.8, "unit": "%"},
      {"measurement": "Activity", "setting": "[16]", "result": "Dose-Dependent Effect"},
      {"measurement": "IC50", "setting": "[17]", "result": 8.2, "unit": "µM"},
      {"measurement": "Activity", "setting": "[18]", "result": 75, "unit": "%"},
      {"measurement": "Activity", "setting": "[19]", "result": 65.5, "unit": "%"},
      {"measurement": "Activity", "setting": "[20]", "result": 7.7, "unit": "%"},
      {"measurement": "Activity", "setting": "[21]", "result": 89.3, "unit": "%"},
      {"measurement": "Activity", "setting": "[22]", "result": 11.7, "unit": "%"}
    ]}
  ]
}
